Source: article PMC6778631 (Cancer Science, 2019)
Where a chain is given by its changes, count along the chain named.

Legend:
IDH2‐R140Q [1] = target: T1, IDH2‐R140Q (Homo sapiens, UniProt P48735, R140Q); experiment: Cell-based enzyme assay, lysates of U-87 MG/IDH2-R140Q cells; format: biochemical; conditions: IC50, inhibition of IDH2-R140Q enzymatic activity
T1 sequence (P48735 40-452 R140Q): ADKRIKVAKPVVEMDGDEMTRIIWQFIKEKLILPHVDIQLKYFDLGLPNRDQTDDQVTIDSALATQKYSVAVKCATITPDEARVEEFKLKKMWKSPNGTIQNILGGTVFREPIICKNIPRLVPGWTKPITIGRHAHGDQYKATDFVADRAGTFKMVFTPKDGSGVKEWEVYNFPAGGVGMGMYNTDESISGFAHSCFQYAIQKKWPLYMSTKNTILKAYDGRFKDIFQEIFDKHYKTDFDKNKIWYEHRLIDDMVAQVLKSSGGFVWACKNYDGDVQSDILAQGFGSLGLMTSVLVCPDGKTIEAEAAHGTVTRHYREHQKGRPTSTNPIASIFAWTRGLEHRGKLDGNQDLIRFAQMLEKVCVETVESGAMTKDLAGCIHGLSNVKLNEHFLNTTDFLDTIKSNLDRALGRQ

IDH2‐R172K [2] = target: T2, IDH2‐R172K (Homo sapiens, UniProt P48735, R172K); experiment: Cell-based enzyme assay, lysates of U-87 MG/IDH2-R172K cells; format: biochemical
T2 sequence (P48735 40-452 R172K): T1 sequence (P48735 40-452 R140Q) with Q101R, R133K

IDH2‐WT = target: T3, IDH2‐WT (Homo sapiens, UniProt P48735); experiment: Cell-based enzyme assay, lysates of U-87 MG/IDH2-WT cells; format: biochemical
T3 sequence (P48735 40-452): T1 sequence (P48735 40-452 R140Q) with Q101R

IDH1‐R132C = IDH1‐R132C (Homo sapiens, UniProt O75874, R132C); experiment: Cell-based enzyme assay, lysates of U-87 MG/IDH1-R132C cells; format: biochemical
IDH1‐R132H = IDH1‐R132H (Homo sapiens, UniProt O75874, R132H); experiment: Cell-based enzyme assay, lysates of U-87 MG/IDH1-R132H cells; format: biochemical
IDH1‐WT = IDH1‐WT (Homo sapiens, UniProt O75874); experiment: Cell-based enzyme assay, lysates of U-87 MG/IDH1-WT cells; format: biochemical
U‐87 MG/IDH2‐R140Q cells = experiment: Cell-based inhibition of 2-HG production; conditions: Homo sapiens, 72 h, read-out: Inhibition of 2-HG production
TF‐1/IDH2‐R140Q cells [3] = experiment: Cell-based inhibition of 2-HG production; conditions: Homo sapiens, 72 h, read-out: IC50, anti-2-HG activity
TF‐1/IDH2‐R172K cells [4] = experiment: Cell-based inhibition of 2-HG production; conditions: Homo sapiens, 72 h, read-out: IC50, anti-2-HG activity
TF‐1/IDH2‐R140Q cells [5] = experiment: Erythroid differentiation under EPO, HBG mRNA by qRT-PCR; format: cell-based, human; conditions: 7 d + 7 d EPO
In short: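 TF-1 cells carrying doxycycline-inducible IDH2-R140Q got test compound for 7 d in RPMI-1640, 10% FBS, 2 ng/mL hGM-CSF. GM-CSF was then replaced by EPO (2 IU/mL) for another 7 d with compound present. HBG mRNA was measured in cell pellets by SYBR qRT-PCR, with GAPDH primers also used. Means ± SD of triplicates.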

TF‐1/IDH2‐R172K cells [6] = experiment: Erythroid differentiation under EPO, HBG mRNA by qRT-PCR; format: cell-based, human; conditions: 7 d + 7 d EPO
TF‐1/IDH2‐R140Q cells [7] = experiment: Cell proliferation assay; format: cell-based, human; conditions: 7 d + 7 d without hGM-CSF
TF‐1/IDH2‐R172K cells [8] = experiment: Cell proliferation assay; format: cell-based, human; conditions: 7 d + 7 d without hGM-CSF
IDH2‐R140Q [9] = target: T1, IDH2‐R140Q; experiment: Cellular thermal shift assay in U-87 MG cells; format: binding; conditions: 1 h treatment
IDH2‐R172K [10] = target: T2, IDH2‐R172K; experiment: Cellular thermal shift assay in U-87 MG cells; format: binding; conditions: 1 h treatment
wild‐type IDH2 = target: T4, wild‐type IDH2 (Homo sapiens, UniProt P48735); experiment: Cellular thermal shift assay in U-87 MG cells; format: binding; conditions: 1 h treatment
T4 sequence (P48735 40-452): T1 sequence (P48735 40-452 R140Q) with Q101R

IDH2‐R140Q‐Q316A = target: T5, IDH2‐R140Q‐Q316A (Homo sapiens, UniProt P48735, Q316A/R140Q); experiment: Cellular thermal shift assay in U-87 MG/IDH2-R140Q-Q316A cells; format: binding; conditions: 1 h treatment
T5 sequence (P48735 40-452 R140Q/Q316A): T1 sequence (P48735 40-452 R140Q) with Q277A

Sequence of IDH1‐R132H (O75874 whole entry R132H): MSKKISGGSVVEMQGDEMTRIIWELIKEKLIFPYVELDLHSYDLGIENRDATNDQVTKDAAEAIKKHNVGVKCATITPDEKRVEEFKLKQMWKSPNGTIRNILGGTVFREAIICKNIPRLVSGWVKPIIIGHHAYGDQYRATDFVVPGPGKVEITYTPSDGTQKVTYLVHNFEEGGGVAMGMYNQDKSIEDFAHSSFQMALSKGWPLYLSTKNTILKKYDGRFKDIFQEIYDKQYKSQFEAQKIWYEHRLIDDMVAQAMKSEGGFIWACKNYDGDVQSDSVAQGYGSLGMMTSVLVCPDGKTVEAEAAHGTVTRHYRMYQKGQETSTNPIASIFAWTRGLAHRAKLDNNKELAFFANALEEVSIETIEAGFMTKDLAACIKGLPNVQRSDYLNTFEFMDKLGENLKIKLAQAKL
Sequence of IDH1‐R132C (O75874 whole entry R132C): as the sequence (O75874 whole entry R132H) above, with H132C counted along it
Sequence of IDH1‐WT (O75874 whole entry): as the sequence (O75874 whole entry R132H) above, with H132R counted along it

IC50 (IDH2‐R140Q [1]): 0.229 ± 0.0232 µM
IC50 (IDH2‐R172K [2]): 0.625 ± 0.146 µM
Inhibitory effect on IDH2-WT enzymatic activity (IDH2‐WT): no apparent inhibitory effects
Inhibitory effect on IDH1-R132C enzymatic activity (IDH1‐R132C): no apparent inhibitory effects
Inhibitory effect on IDH1-R132H enzymatic activity (IDH1‐R132H): no apparent inhibitory effects
Inhibitory effect on IDH1-WT enzymatic activity (IDH1‐WT): no apparent inhibitory effects
IC50 (TF‐1/IDH2‐R140Q cells [3]): 0.0247 ± 0.0023 µM
IC50 (TF‐1/IDH2‐R172K cells [4]): 0.732 ± 0.331 µM
Thermal stabilization of IDH2-R140Q (CETSA) (IDH2‐R140Q [9]): apparent thermal‐stabilization effect
Thermal stabilization of IDH2-R172K (CETSA) (IDH2‐R172K [10]): weak thermal‐stabilization effect
Thermal stabilization of wild-type IDH2 (CETSA) (wild‐type IDH2): Neither TQ05310 nor AG‐221 stabilized
Thermal stabilization in U-87 MG/IDH2-R140Q-Q316A cells (CETSA) (IDH2‐R140Q‐Q316A): lost
SMILES: CC(C)(O)CNc1nc(Nc2ccnc(C(F)(F)F)c2)nc(-c2cccc(C(F)(F)F)n2)n1 [AG‐221, enasidenib]
inhibition at 0.2 µM (U‐87 MG/IDH2‐R140Q cells): 67.3%
Effect on HBG levels (cell differentiation) (TF‐1/IDH2‐R140Q cells [5]): increased HBG
Effect on HBG levels (cell differentiation) (TF‐1/IDH2‐R172K cells [6]): increased HBG only in TF‐1/IDH2‐R140Q cells
Effect on cell proliferation (MTT) (TF‐1/IDH2‐R140Q cells [7]): did not significantly inhibit proliferation
Effect on cell proliferation (MTT) (TF‐1/IDH2‐R172K cells [8]): did not significantly inhibit proliferation
